The record followed here is ChEMBL document CHEMBL3774342, “Indole Based Weapons to Fight Antibiotic Resistance: A Structure-Activity Relationship Study” (J Med Chem, 2016).

Usually inhibition stands for the change of the read-out against control, counted positive when it falls. In general, MIC refers to the smallest concentration in the dilution series that meets the test's criterion for growth inhibition. The term IC50 denotes the point on the concentration scale where inhibition reaches its midpoint. Broadly, the solubility is the concentration that dissolves in the medium under given conditions. Low readings indicate a poorly soluble substance, high ones a readily soluble substance.

Converted amounts (≈) assume the structure as drawn. The source made the active and inactive calls.

The target in data set [1] is T1, Quinolone resistance protein NorA (Staphylococcus aureus) (UniProt P0A0J7).
T1 sequence (whole entry): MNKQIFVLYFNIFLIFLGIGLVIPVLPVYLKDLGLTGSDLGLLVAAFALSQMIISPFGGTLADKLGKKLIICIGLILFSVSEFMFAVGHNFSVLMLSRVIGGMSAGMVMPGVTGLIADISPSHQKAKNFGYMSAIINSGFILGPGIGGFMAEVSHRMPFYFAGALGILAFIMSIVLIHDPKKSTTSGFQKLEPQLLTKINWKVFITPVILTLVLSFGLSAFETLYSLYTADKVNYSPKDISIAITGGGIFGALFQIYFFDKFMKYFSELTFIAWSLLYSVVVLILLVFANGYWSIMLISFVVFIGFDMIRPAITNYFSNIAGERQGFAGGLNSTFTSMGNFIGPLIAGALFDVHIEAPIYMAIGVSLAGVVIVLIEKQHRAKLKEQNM
In words: Inhibition of NorA efflux pump in Staphylococcus aureus assessed as potentiation of ciprofloxacin-mediated antibacterial activity at 1.5 ug/ml relative to control.

The subject of data set [2] is Liver microsome. In words: Drug level in human liver microsomes treated with Ethyl 1-Benzyl-2-methyl-5-(2-(piperazin-1-yl)ethoxy)-1H-indole-3-carboxylate at 10 uM preincubated for 5 mins followed by NADPH addition measured after 30 mins by HPLC-MS/MS analysis. As to conditions: 0.5 h. Type of data set: ADME. The procedure, abridged:
(§1)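 Human liver microsomes at 0.5 mg protein/ml in 100 mM potassium phosphate pH 7.4. Substrate at 10 µM final, pre-incubated 5 min at 37 °C with shaking, then started with 1 mM NADPH. Quenched at 0 and 30 min with cold acetonitrile containing labetalol internal standard. Spun 12000 g, 5 min, 4 °C; supernatant analysed by UHPLC C18 HPLC-MS/MS.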

Data set [3] deals with T1, Quinolone resistance protein NorA (Staphylococcus aureus). In words: Inhibition of NorA efflux pump in Staphylococcus aureus 1199B assessed as reduction in EtBr efflux at 50 uM incubated for 20 mins measured for 5 mins by real-time fluorometric analysis. The gist of the method: (§2)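 SA-1199B (norA-overexpressing) grown overnight in cation-supplemented Mueller-Hinton broth, diluted 25-fold and grown at 35 °C to OD600 0.7–0.8. Loaded with EtBr 25 µM plus CCCP 100 µM (final), then resuspended in fresh broth. Fluorescence read at ex 485/em 645 nm for 5 min, ± compound. Efflux inhibition in % relative to untreated cells; screened at 50 µM. IC50 from concentration series; triplicate, two technical replicates each.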

Data set [4] concerns Staphylococcus aureus. In words: Antimicrobial activity against Staphylococcus aureus 1199B by microdilution method. It counts as functional. The procedure, abridged:
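MIC by broth microdilution following CLSI guidelines against S. aureus SA-1199B, a strain that overexpresses norA. Run on compounds giving at least 80% EtBr efflux inhibition and on selected weaker ones.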

Data set [5] can be described thus: Metabolic stability in human liver microsomes assessed as compound remaining after at 10 uM preincubated for 5 mins followed by NADPH addition measured after 30 mins by HPLC-MS/MS analysis. Type of data set: ADME. The conditions noted are these: read-out: Stability. The gist of the method: as §1
For orientation: Microsomes from liver hold many membrane-bound enzymes, among them those of drug oxidation.

Data set [6] deals with Staphylococcus aureus. In words: Inhibition of NorA efflux pump A116E GrlA mutant in Staphylococcus aureus 1199B assessed as potentiation of ciprofloxacin-mediated antibacterial activity at 3.13 ug/ml relative to control.
The target of data set [7] is T1, Quinolone resistance protein NorA (Staphylococcus aureus). Briefly: Inhibition of NorA efflux pump in Staphylococcus aureus 1199 assessed as potentiation of ciprofloxacin-mediated antibacterial activity.
Data set [8] has as its target T2, Quinolone resistance protein NorA (Staphylococcus aureus, UniProt P0A0J7).
T2 sequence (P0A0J7 whole entry): T1 sequence (whole entry)
In words: Inhibition of NorA efflux pump in Staphylococcus aureus 1199B assessed as reduction in EtBr efflux incubated for 20 mins measured for 5 mins by real-time fluorometric analysis. The procedure, abridged:
as §2

The subject of data set [9] is Liver microsome. In words: Drug metabolism in human liver microsomes assessed as ethyl 5-(3-aminopropoxy)-2-methyl-1H-indole-3-carboxylate formation at 10 uM preincubated for 5 mins followed by NADPH addition measured after 30 mins by HPLC-MS/MS analysis. Type of data set: ADME. The conditions noted are these: 0.5 h. The gist of the method:
as §1

In data set [10] the test system is Liver microsome. Briefly: Drug metabolism in human liver microsomes assessed as 5-(3-aminopropoxy)-1-benzyl-2-methyl-1H-indole-3-carboxylic acid formation at 10 uM preincubated for 5 mins followed by NADPH addition measured after 30 mins by HPLC-MS/MS analysis. It counts as ADME. As to conditions: 0.5 h. The gist of the method: as §1
Data set [11] can be described thus: Solubility of the compound in D2O solution at 25 degC by 1H NMR analysis. Type of data set: physicochemical. The gist of the method: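 1H NMR in D2O at 25 °C with TSP internal standard, following a literature procedure.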
Data set [12] deals with Liver microsome. Briefly: Drug metabolism in human liver microsomes assessed as ethyl 2-methyl-5-(3-(piperazin-1-yl)propoxy)-1H-indole-3-carboxylate formation at 10 uM preincubated for 5 mins followed by NADPH addition measured after 30 mins by HPLC-MS/MS analysis. Type of data set: ADME. As to conditions: 0.5 h. The procedure, abridged: as §1
The subject of data set [13] is Liver microsome. In words: Drug metabolism in human liver microsomes assessed as 1-benzyl-2-methyl-5-(3-(piperazin-1-yl)propoxy)-1H-indole-3-carboxylic acid formation at 10 uM preincubated for 5 mins followed by NADPH addition measured after 30 mins by HPLC-MS/MS analysis. Type of data set: ADME. The conditions noted are these: 0.5 h. The procedure, abridged:
as §1

For data set [14], the system named is Liver microsome. Briefly: Drug metabolism in human liver microsomes assessed as ethyl 2-Methyl-5-(3-(piperidin-1-yl)propoxy)-1H-indole-3-carboxylate formation at 10 uM preincubated for 5 mins followed by NADPH addition measured after 30 mins by HPLC-MS/MS analysis. The conditions noted are these: 0.5 h. Type of data set: ADME. The procedure, abridged: as §1

The test system of data set [15] is Liver microsome. Briefly: Drug metabolism in human liver microsomes assessed as ethyl 1-(2-hydroxybenzyl)-2-methyl-5-(3-(piperidin-1-yl)propoxy)-1H-indole-3-carboxylate formation at 10 uM preincubated for 5 mins followed by NADPH addition measured after 30 mins by HPLC-MS/MS analysis. It counts as ADME. As to conditions: 0.5 h. The gist of the method: as §1
Data set [16] relates to Liver microsome. In words: Drug metabolism in human liver microsomes assessed as N-dealkylated M-68 formation at 10 uM preincubated for 5 mins followed by NADPH addition measured after 30 mins by HPLC-MS/MS analysis. Type of data set: ADME. As to conditions: 0.5 h. The gist of the method: as §1
The test system of data set [17] is Liver microsome. In words: Drug metabolism in human liver microsomes assessed as N-dealkylated M-90 formation at 10 uM preincubated for 5 mins followed by NADPH addition measured after 30 mins by HPLC-MS/MS analysis. Type of data set: ADME. The conditions noted are these: 0.5 h. The gist of the method:
as §1

The test system of data set [18] is Liver microsome. Briefly: Drug level in human liver microsomes treated with Ethyl 1-benzyl-2-methyl-5-(3-(piperidin-1-yl)propoxy)-1H-indole-3-carboxylate at 10 uM preincubated for 5 mins followed by NADPH addition measured after 30 mins by HPLC-MS/MS analysis. The conditions noted are these: 0.5 h. Type of data set: ADME. The procedure, abridged:
as §1

Data set [19] relates to Liver microsome. Briefly: Drug level in human liver microsomes treated with Ethyl 1-(2-Methoxybenzyl)-2-methyl-5-(3-(piperidin-1-yl)-propoxy)-1H-indole-3-carboxylate at 10 uM preincubated for 5 mins followed by NADPH addition measured after 30 mins by HPLC-MS/MS analysis. It counts as ADME. As to conditions: 0.5 h. The gist of the method:
as §1

Data set [20] concerns Liver microsome. In words: Drug metabolism in human liver microsomes assessed as 1-Benzyl-2-methyl-5-(3-(piperidin-1-yl)propoxy)-1H-indole-3-carboxylic acid formation at 10 uM preincubated for 5 mins followed by NADPH addition measured after 30 mins by HPLC-MS/MS analysis. Type of data set: ADME. The conditions noted are these: 0.5 h. The procedure, abridged: as §1
In data set [21] the test system is Liver microsome. In words: Drug metabolism in human liver microsomes assessed as ethyl 2-methyl-5-(2-(piperazin-1-yl)ethoxy)-1H-indole-3-carboxylate formation at 10 uM preincubated for 5 mins followed by NADPH addition measured after 30 mins by HPLC-MS/MS analysis. It counts as ADME. The conditions noted are these: 0.5 h. The gist of the method: as §1
For data set [22], the system named is Liver microsome. In words: Drug metabolism in human liver microsomes assessed as 1-benzyl-2-methyl-5-(2-(piperazin-1-yl)ethoxy)-1H-indole-3-carboxylic acid formation at 10 uM preincubated for 5 mins followed by NADPH addition measured after 30 mins by HPLC-MS/MS analysis. As to conditions: 0.5 h. Type of data set: ADME. The procedure, abridged: as §1

For the compound `O=[N+]([O-])c1ccc2[nH]c(-c3ccccc3)cc2c1`, the fold change (FC) in [1] stood at 4.
For `CCOC(=O)c1c(C)[nH]c2ccc(OCCN3CCNCC3)cc12`, in the data set on Liver microsome [2], the Drug metabolism entry is listed as “metabolite_detected”.
On the same count and under the same terms, the result for `Cc1c(C(=O)O)c2cc(OCCN3CCNCC3)ccc2n1Cc1ccccc1` reads “metabolite_detected”.
Consider `CCOC(=O)c1c(C)n(Cc2ccccc2)c2ccc(OCCCN)cc12`, for which the inhibition in data set [3] stood at 100%. In addition, the MIC with Staphylococcus aureus [4] was above 100 µg/mL. Moreover, in data set [5], the remaining at 0.5 h, 10 µM is 87%. Moreover, the fold change (FC) in the data set on Staphylococcus aureus [6] was 4. Also, the inhibition entry in [7] is “inactive”. Also, the 50% inhibitory concentration (IC50) in data set [8] was determined as 12.5 µM. Also, the Drug metabolism entry in the data set on Liver microsome [9] and with Liver microsome [10] was “metabolite_detected” each time. The compound further gave a solubility in data set [11] of 17 µM (≈ 6.23 µg/mL).
Take `CCOC(=O)c1c(C)n(Cc2ccccc2)c2ccc(OCCCN3CCNCC3)cc12`: the inhibition in [3] was found to be 100%. This compound had an MIC against Staphylococcus aureus [4] of 100 µg/mL (≈ 230 µM). Moreover, the remaining at 0.5 h, 10 µM in data set [5] was determined as 82%. The fold change (FC) in the data set with Staphylococcus aureus [6] came out at 4. In data set [7], the inhibition result was “inactive”. Further, the half-maximal inhibitory concentration (IC50) in data set [8] is 12.5 µM. For the same compound, the Drug metabolism entry in the data set with Liver microsome [12] and with Liver microsome [13] was “metabolite_detected” in each case. Besides, in [11], the solubility was determined as 20 µM (≈ 8.71 µg/mL).
Take `CCOC(=O)c1c(C)n(Cc2ccccc2OC)c2ccc(OCCCN3CCCCC3)cc12`: the inhibition in data set [3] came out at 87.9%. The same compound had an MIC against Staphylococcus aureus [4] above 100 µg/mL. The remaining at 0.5 h, 10 µM in data set [5] worked out at 66%. Moreover, in [8], the IC50 was 5 µM. Also, the Drug metabolism entry in the data set on Liver microsome [14] and with Liver microsome [15] was “metabolite_detected” in each case. This compound also came in with a solubility in data set [11] of 25 µM (≈ 11.6 µg/mL).
In the case of `CCOC(=O)c1c(C)n(Cc2ccccc2)c2ccc(OCC(F)CN3CCCCC3)cc12` (centres undefined), in data set [3], the inhibition amounted to 96.7%. The compound also returned an MIC with Staphylococcus aureus [4] above 100 µg/mL. For the same compound, the remaining at 0.5 h, 10 µM in data set [5] is 52%. In addition, in [8], the IC50 turned out to be 5.1 µM. Also, the Drug metabolism result in the data set on Liver microsome [16] and with Liver microsome [17] was “metabolite_detected” in each case. For the same compound, the concentration in solution in [11] (solubility) was 20 µM (≈ 9.05 µg/mL).
`CCOC(=O)c1c(C)[nH]c2ccc(OCCCN3CCCCC3)cc12`: the inhibition in data set [3] worked out at 34.2%. For the same compound, the Drug metabolism result with Liver microsome [18] and with Liver microsome [19] was “metabolite_detected” each time.
On to `CCOC(=O)c1c(C)n(Cc2ccccc2)c2ccc(OCCCN3CCCCC3)cc12`, for which the inhibition in data set [3] stood at 98.5%. The compound further gave an MIC in the data set on Staphylococcus aureus [4] above 100 µg/mL. Also, in data set [5], the remaining at 0.5 h, 10 µM is 76%. Besides, the IC50 in [8] was determined as 6 µM. For the same compound, the Drug metabolism result with Liver microsome [14] and in the data set with Liver microsome [20] was “metabolite_detected” in each case. Also, in data set [11], the concentration in solution (solubility) came to 23 µM (≈ 10 µg/mL).
As for `CCOC(=O)c1c(C)n(Cc2ccccc2)c2ccc(OCCN3CCNCC3)cc12`, the inhibition in data set [3] is 99.2%. The minimum inhibitory concentration (MIC) against Staphylococcus aureus [4] is above 100 µg/mL. Also, the Drug metabolism entry in the data set on Liver microsome [21] and with Liver microsome [22] was “metabolite_detected” in each case. The remaining at 0.5 h, 10 µM in data set [5] amounted to 72%. Moreover, in the data set with Staphylococcus aureus [6], the fold change (FC) came to 4. Moreover, in data set [7], the inhibition result is “inactive”. In data set [8], the IC50 is 15.5 µM. The solubility in [11] was 190 µM (≈ 80.1 µg/mL).
